Legend:
[1] = tested on: Rattus norvegicus; experiment: Tested for distribution of radioactivity of iodine 125 in blood of rat after 5 min of intravenous administration; format: ADME, organism-based; conditions: in vivo
Method in brief: (§1)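 Fischer 344 rats, four per time point, under ether anaesthesia. Each received ~8.6 μCi of 125I-labelled fatty acid (sp act ~20 mCi/mmol) by lateral tail vein in 0.5 mL 6% bovine serum albumin with 10% final ethanol, filtered before injection. Percent injected dose/g was calculated against injectate standards and reported as mean (range). Thyroid weight was taken as body weight × 7.5 mg/100 g.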

[2] = tested on: Rattus norvegicus; experiment: Tested for distribution of radioactivity iodine 125 in heart of rat after 30 min of intravenous administration (value in parentheses indicates range); format: ADME, organism-based; conditions: in vivo, 0.5 h; method in brief: as §1
[3] = tested on: Rattus norvegicus; experiment: Tested for distribution of radioactivity of iodine 125 in liver of rat after 60 min of intravenous administration; format: ADME, organism-based; conditions: in vivo, 1 h; method in brief: as §1
[4] = tested on: Rattus norvegicus; experiment: Tested for distribution of radioactivity iodine 125 in heart of rat after 4 hours of intravenous administration; format: ADME, organism-based; conditions: in vivo; method in brief: as §1
[5] = Tested for distribution of radioactivity of iodine 125 in kidney of rat after 60 min of intravenous administration; format: ADME; conditions: in vivo, 1 h; method in brief: as §1
[6] = tested on: Rattus norvegicus; experiment: Tested for distribution of radioactivity of iodine 125 in liver of rat after 30 min of intravenous administration; format: ADME, organism-based; conditions: in vivo, 0.5 h; method in brief: as §1
[7] = tested on: Rattus norvegicus; experiment: Tested for distribution of radioactivity of iodine 125 in thyroid of rat after 30 min of intravenous administration; format: ADME, organism-based, Thyroid gland; conditions: in vivo, 0.5 h; method in brief: as §1
[8] = tested on: Rattus norvegicus; experiment: Tested for distribution of radioactivity of iodine 125 in thyroid of rat after 4 hr of intravenous administration; format: ADME, organism-based, Thyroid gland; conditions: in vivo; method in brief: as §1
[9] = tested on: Rattus norvegicus; experiment: Tested for distribution of radioactivity of iodine 125 in thyroid of rat after 2 hr of intravenous administration; format: ADME, organism-based, Thyroid gland; conditions: in vivo; method in brief: as §1
[10] = tested on: Rattus norvegicus; experiment: Tested for distribution of radioactivity of iodine 125 in lungs of rat after 60 min of intravenous administration; format: ADME, organism-based, Lung; conditions: in vivo, 1 h; method in brief: as §1
[11] = tested on: Rattus norvegicus; experiment: Tested for distribution of radioactivity in heart of rat after 2 hours of intravenous administration; format: ADME, organism-based; conditions: in vivo; method in brief: as §1
[12] = tested on: Rattus norvegicus; experiment: Tested for distribution of radioactivity of iodine 125 in lungs of rat after 5 min of intravenous administration; format: ADME, organism-based, Lung; conditions: in vivo; method in brief: as §1
[13] = tested on: Rattus norvegicus; experiment: Tested for distribution of radioactivity of iodine 125 in blood of rat after 30 min of intravenous administration; format: ADME, organism-based; conditions: in vivo, 0.5 h; method in brief: as §1
[14] = tested on: Rattus norvegicus; experiment: Tested for distribution of radioactivity of iodine 125 in kidney of rat after 5 min of intravenous administration; format: ADME, organism-based; conditions: in vivo; method in brief: as §1
[15] = tested on: Rattus norvegicus; experiment: Tested for distribution of radioactivity of iodine 125 in heart of rat after 5 min of intravenous administration; format: ADME, organism-based; conditions: in vivo; method in brief: as §1
[16] = tested on: Rattus norvegicus; experiment: Tested for distribution of radioactivity of iodine 125 in blood of rat after 2 hour of intravenous administration; format: ADME, organism-based; conditions: in vivo; method in brief: as §1
[17] = tested on: Rattus norvegicus; experiment: Tested for distribution of radioactivity of iodine 125 in thyroid of rat after 60 min of intravenous administration; format: ADME, organism-based, Thyroid gland; conditions: in vivo, 1 h; method in brief: as §1
[18] = tested on: Rattus norvegicus; experiment: Tested for distribution of radioactivity of iodine 125 in blood of rat after 60 min of intravenous administration; format: ADME, organism-based; conditions: in vivo, 1 h; method in brief: as §1
[19] = tested on: Rattus norvegicus; experiment: Tested for distribution of radioactivity of iodine 125 in lungs of rat after 30 min of intravenous administration; format: ADME, organism-based, Lung; conditions: in vivo, 0.5 h; method in brief: as §1
[20] = tested on: Rattus norvegicus; experiment: Tested for distribution of radioactivity of iodine 125 in kidney of rat after 2 hours of intravenous administration; format: ADME, organism-based; conditions: in vivo; method in brief: as §1
[21] = tested on: Rattus norvegicus; experiment: Tested for distribution of radioactivity of iodine 125 in kidney of rat after 4 hours of intravenous administration; format: ADME, organism-based; conditions: in vivo; method in brief: as §1
[22] = tested on: Rattus norvegicus; experiment: Tested for distribution of radioactivity iodine 125 in heart of rat after 60 min of intravenous administration; format: ADME, organism-based; conditions: in vivo, 1 h; method in brief: as §1
[23] = tested on: Rattus norvegicus; experiment: Tested for distribution of radioactivity of iodine 125 in liver of rat after 2 hr of intravenous administration; format: ADME, organism-based; conditions: in vivo; method in brief: as §1
[24] = tested on: Rattus norvegicus; experiment: Tested for distribution of radioactivity of iodine 125 in blood of rat after 4 hours of intravenous administration; format: ADME, organism-based; conditions: in vivo; method in brief: as §1
[25] = tested on: Rattus norvegicus; experiment: Tested for distribution of radioactivity of iodine 125 in kidney of rat after 30 min of intravenous administration; format: ADME, organism-based; conditions: in vivo, 0.5 h; method in brief: as §1
[26] = tested on: Rattus norvegicus; experiment: Tested for distribution of radioactivity of iodine 125 in thyroid of rat after 5 min of intravenous administration; format: ADME, organism-based, Thyroid gland; conditions: in vivo; method in brief: as §1
[27] = tested on: Rattus norvegicus; experiment: Tested for distribution of radioactivity of iodine 125 in liver of rat after 4 hr of intravenous administration; format: ADME, organism-based; conditions: in vivo; method in brief: as §1
[28] = tested on: Rattus norvegicus; experiment: Tested for distribution of radioactivity of iodine 125 in lungs of rat after 2 hours of intravenous administration; format: ADME, organism-based, Lung; conditions: in vivo; method in brief: as §1
[29] = tested on: Rattus norvegicus; experiment: Tested for distribution of radioactivity of iodine 125 in liver of rat after 5 min of intravenous administration; format: ADME, organism-based; conditions: in vivo; method in brief: as §1

`O=C(O)CCCCC[Te]CCCCCCCCC/C=C/I` gave an Injected dose/g [1] of 0.26%, an Injected dose/g [2] of 2.78% and an Injected dose/g [3] of 5.33%. It also gave an Injected dose/g [4] of 2.37%, an Injected dose/g [5] of 0.95% and an Injected dose/g [6] of 5.63%. It also gave an Injected dose/g [7] of 13.5%, an Injected dose/g [8] of 69.8% and an Injected dose/g [9] of 43.8%. It also gave an Injected dose/g [10] of 1%, an Injected dose/g [11] of 2.86% and an Injected dose/g [12] of 1.29%. The Injected dose/g [13] was 0.22%, the Injected dose/g [14] was 1.05% and the Injected dose/g [15] was 3.47%. It also gave an Injected dose/g [16] of 0.23%, an Injected dose/g [17] of 22.2% and an Injected dose/g [18] of 0.22%. The Injected dose/g [19] was 0.96%, the Injected dose/g [20] was 0.88% and the Injected dose/g [21] was 0.77%. For the same molecule, the Injected dose/g [22] was 2.96%, the Injected dose/g [23] was 4.78% and the Injected dose/g [24] was 0.27%. The Injected dose/g [25] was 0.89%, the Injected dose/g [26] was 8.54% and the Injected dose/g [27] was 4.4%. It also gave an Injected dose/g [28] of 1% and an Injected dose/g [29] of 6.18%.
